Source: BindingDB's records for doi:10.1016/j.ejmech.2018.08.004 (The University of Queensland, 2018)

Legend:
[1] = target: T1, Tartrate-resistant acid phosphatase type 5 (Sus scrofa, UniProt P09889); test: Competitive inhibition of pig purple acid phosphatase Fe(3)Fe(2) state assessed as enzyme-inhibitor complex using pNPP as substrate by UV/Vis spectrophotometric method
T1 sequence (P09889 whole entry): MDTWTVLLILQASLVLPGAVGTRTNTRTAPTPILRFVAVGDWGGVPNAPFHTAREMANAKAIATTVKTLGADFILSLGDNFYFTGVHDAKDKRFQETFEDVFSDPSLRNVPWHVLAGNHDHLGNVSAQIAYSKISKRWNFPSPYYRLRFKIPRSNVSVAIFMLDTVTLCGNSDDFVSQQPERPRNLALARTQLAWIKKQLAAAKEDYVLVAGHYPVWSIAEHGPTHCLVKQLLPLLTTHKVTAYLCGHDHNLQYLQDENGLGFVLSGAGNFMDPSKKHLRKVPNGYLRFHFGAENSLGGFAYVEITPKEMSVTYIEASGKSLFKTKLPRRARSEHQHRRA
Summary of the method: (§1)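 Pig PAP was from sow uterine fluid and pre-reduced to Fe(III)Fe(II) with 0.77 mM β-mercaptoethanol (10 min, 37 °C); rkbPAP was purified from red kidney beans. Assays ran at 25 °C, pH 4.9 (0.1 M acetate, 25% DMSO) with 12 nM enzyme, pNPP 1–12.5 mM and inhibitor 50–300 μM. p-Nitrophenol was read at 405 nm. Kic and Kiuc came from non-linear fit to the general inhibition equation.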

[2] = target: T2, Fe(3+)-Zn(2+) purple acid phosphatase (Phaseolus vulgaris, UniProt P80366); test: Competitive inhibition of red kidney bean purple acid phosphatase Fe(3)Fe(2) state assessed as enzyme-inhibitor complex using pNPP as substrate by UV/Vis spectrophotometric method; summary of the method: as §1
T2 sequence (P80366 whole entry): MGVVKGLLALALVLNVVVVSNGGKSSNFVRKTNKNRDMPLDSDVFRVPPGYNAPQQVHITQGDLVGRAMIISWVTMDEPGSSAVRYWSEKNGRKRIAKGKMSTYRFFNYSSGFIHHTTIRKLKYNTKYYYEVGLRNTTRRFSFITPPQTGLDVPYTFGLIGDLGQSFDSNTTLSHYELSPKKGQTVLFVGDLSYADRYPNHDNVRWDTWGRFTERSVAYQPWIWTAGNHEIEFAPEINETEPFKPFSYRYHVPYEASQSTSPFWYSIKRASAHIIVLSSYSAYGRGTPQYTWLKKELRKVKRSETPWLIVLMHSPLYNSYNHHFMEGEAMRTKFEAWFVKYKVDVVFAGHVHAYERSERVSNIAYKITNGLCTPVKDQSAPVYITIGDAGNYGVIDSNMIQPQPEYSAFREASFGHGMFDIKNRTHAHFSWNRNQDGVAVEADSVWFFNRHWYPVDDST

Row | Ki [1] | Ki [2] | Compound
1 | 120 µM | 400 µM | COc1ccc(-c2nc(C(=O)O)cs2)cc1
2 | 190 µM | – | O=C(O)c1csc(-c2ccccc2)n1
3 | 49 µM | 530 µM | O=C(O)c1csc(-c2ccc(Cl)cc2)n1
4 | 630 µM | 920 µM | O=C(O)c1csc(-c2ccccc2Cl)n1

Row | Compound | Ki [1] | Ki [2]
5 | O=C(O)c1csc(-c2cccc3ccccc23)n1 | 33 µM | 185 µM
6 | Cc1ccc(-c2nc(C(=O)O)cs2)cc1 | 42 µM | 340 µM
